These results are taken from ChEMBL document CHEMBL1759833, “Synthesis and biological evaluation of some 4-functionalized-pyrazoles as antimicrobial agents” (2011).

Holding throughout (format): functional
In one assay the test system is Aspergillus niger. The experiment in a line: Antifungal activity against Aspergillus niger MTCC 282 assessed as inhibition of mycelial growth for 7 days by poisoned food method. The method in brief:
(§1)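 Poisoned food method. Compound at 4.0 mg/mL in DMSO was mixed into agar, poured and solidified at room temperature. Each plate was inoculated centrally with an 8 mm plug from an actively growing colony and incubated at 25 °C for 7 days. Colony diameter was converted to percent mycelial inhibition, in triplicate. Controls were DMSO (negative) and fluconazole (positive).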

A further assay concerns Aspergillus flavus. The experiment in a line: Antifungal activity against Aspergillus flavus MTCC 871 assessed as inhibition of mycelial growth for 7 days by poisoned food method. The procedure, abridged:
as §1

Assay [1] has as its system Staphylococcus aureus. Nature of the assay: Antibacterial activity against Staphylococcus aureus MTCC 96 for 24 hrs by agar diffusion method. The procedure, abridged:
(§2)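 Agar well diffusion on Mueller Hinton agar plates swabbed with bacterial suspension of approx. 1.5 × 10⁸ cfu/mL. 8 mm wells were loaded with compound at 4.0 mg/mL in DMSO. Plates were incubated 37 °C for 24 h. Read-out was inhibition zone diameter in mm, including the 8 mm well, as mean of three replicates. Controls were DMSO (negative) and ciprofloxacin (positive).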
In general terms: A growth-free zone around the sample is the usual read-out of agar diffusion tests.

The subject of assay [2] is Bacillus subtilis. Nature of the assay: Antibacterial activity against Bacillus subtilis MTCC 121 for 24 hrs by agar diffusion method. The method in brief: as §2
Assay [3] concerns Staphylococcus aureus. Nature of the assay: Antibacterial activity against Staphylococcus aureus MTCC 96 for 24 hrs by macrodilution method. As to conditions: MTCC 96, 24 h. The method in brief:
(§3)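 MIC by NCCLS macrodilution tube method. Tubes were inoculated with bacteria at 1.5 × 10⁸ cfu/mL and incubated at 37 °C for 24 h. Turbidity was scored visually. Ciprofloxacin served as control.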

In assay [4] the test system is Bacillus subtilis. The experiment in a line: Antibacterial activity against Bacillus subtilis MTCC 121 for 24 hrs by macrodilution method. To be noted: MTCC 121, 24 h. The method in brief: as §3

≈ marks a conversion by molar mass, not a printed value. Some results are limits rather than exact numbers.

Regarding `NS(=O)(=O)c1ccc(-n2cc(C(=O)O)c(-c3ccccc3)n2)cc1`, the “inhibition (INH)” value came out at 50% in the assay with Aspergillus niger and 55.5% in the assay on Aspergillus flavus. Also, the “diameter of the inhibition zone (DIZ)” value was 15.3 mm in the assay with Staphylococcus aureus [1] and 16.6 mm in the assay with Bacillus subtilis [2]. The MIC in the assay with Staphylococcus aureus [3] and against Bacillus subtilis [4] was 128 µg/mL (≈ 373 µM) throughout.

Consider `Cc1ccc(-c2nn(-c3ccc(S(N)(=O)=O)cc3)cc2C(=O)O)cc1`, for which the “inhibition (INH)” value in the assay with Aspergillus niger turned out to be 46.6%; with Aspergillus flavus, 51.1%. Besides, the “diameter of the inhibition zone (DIZ)” value with Staphylococcus aureus [1] was found to be 14.6 mm; in the assay with Bacillus subtilis [2] it was 17.3 mm. The MIC (as a rule, the smallest concentration in the dilution series that meets the test's criterion for growth inhibition) is more than 128 µg/mL in the assay with Staphylococcus aureus [3] and 64 µg/mL (≈ 179 µM) in the assay on Bacillus subtilis [4].

`COc1ccc(-c2nn(-c3ccc(S(N)(=O)=O)cc3)cc2C(=O)O)cc1`: the “inhibition (INH)” value in the assay on Aspergillus niger and in the assay with Aspergillus flavus was 44.4% in each case. The “diameter of the inhibition zone (DIZ)” value in the assay with Staphylococcus aureus [1] was 15.6 mm; with Bacillus subtilis [2] it was 17 mm. Moreover, the MIC in the assay with Staphylococcus aureus [3] amounted to 128 µg/mL (≈ 343 µM); against Bacillus subtilis [4], 64 µg/mL (≈ 171 µM).

On to `NS(=O)(=O)c1ccc(-n2cc(C(=O)O)c(-c3ccc(F)cc3)n2)cc1`, for which the “inhibition (INH)” value in the assay on Aspergillus niger was found to be 52.5%; with Aspergillus flavus, 48.8%. Further, the “diameter of the inhibition zone (DIZ)” value is recorded as 15 mm with Staphylococcus aureus [1] and 18.6 mm in the assay on Bacillus subtilis [2]. Further, the results for the minimal inhibitory concentration (MIC) in the assay on Staphylococcus aureus [3] and against Bacillus subtilis [4] were 128 µg/mL (≈ 354 µM) and 64 µg/mL (≈ 177 µM), respectively.

In the case of `NS(=O)(=O)c1ccc(-n2cc(C(=O)O)c(-c3ccc(Cl)cc3)n2)cc1`, the “inhibition (INH)” value is 45.5% in the assay on Aspergillus niger and 44.4% in the assay on Aspergillus flavus. Besides, the “diameter of the inhibition zone (DIZ)” value is on record as 18.6 mm with Staphylococcus aureus [1] and 21.6 mm in the assay with Bacillus subtilis [2]. Moreover, the MIC in the assay with Staphylococcus aureus [3] came to 64 µg/mL (≈ 169 µM); in the assay with Bacillus subtilis [4], 32 µg/mL (≈ 84.7 µM).

Take `NC(=S)c1cn(-c2ccc(S(N)(=O)=O)cc2)nc1-c1ccc(F)cc1`: the “inhibition (INH)” value in the assay with Aspergillus niger is listed as 44.4%; in the assay on Aspergillus flavus it was 61.1%. Further, the results for the “diameter of the inhibition zone (DIZ)” value with Staphylococcus aureus [1] and in the assay on Bacillus subtilis [2] were 17.6 mm and 15.3 mm, respectively. For the same compound, the values for the MIC in the assay with Staphylococcus aureus [3] and against Bacillus subtilis [4] were 64 µg/mL (≈ 170 µM) and 128 µg/mL (≈ 340 µM), respectively.

For `NC(=S)c1cn(-c2ccc(S(N)(=O)=O)cc2)nc1-c1ccc(Cl)cc1`, the “inhibition (INH)” value is recorded as 50% in the assay on Aspergillus niger and 52.5% in the assay on Aspergillus flavus. The “diameter of the inhibition zone (DIZ)” value is 18.3 mm in the assay with Staphylococcus aureus [1] and 14.6 mm with Bacillus subtilis [2]. The MIC in the assay on Staphylococcus aureus [3] is 64 µg/mL (≈ 163 µM); in the assay on Bacillus subtilis [4], more than 128 µg/mL.

`NC(=S)c1cn(-c2ccc(S(N)(=O)=O)cc2)nc1-c1ccc(Br)cc1`: the “inhibition (INH)” value in the assay on Aspergillus niger was 44.4%; with Aspergillus flavus it was 51.1%. Further, the “diameter of the inhibition zone (DIZ)” value in the assay on Staphylococcus aureus [1] is listed as 21.6 mm; in the assay on Bacillus subtilis [2], 18.3 mm. Besides, the MIC against Staphylococcus aureus [3] amounted to 32 µg/mL (≈ 73.2 µM); in the assay with Bacillus subtilis [4], 64 µg/mL (≈ 146 µM).

In the case of `NC(=S)c1cn(-c2ccc(S(N)(=O)=O)cc2)nc1-c1cccs1`, the “inhibition (INH)” value with Aspergillus niger was found to be 61.1%; in the assay with Aspergillus flavus it was 55.5%. The entries for the “diameter of the inhibition zone (DIZ)” value with Staphylococcus aureus [1] and in the assay on Bacillus subtilis [2] were 20.3 mm and 17.6 mm, respectively. For the same compound, the MIC against Staphylococcus aureus [3] and in the assay on Bacillus subtilis [4] was 64 µg/mL (≈ 176 µM) each time.

On to `NS(=O)(=O)c1ccc(-n2cc(C(=O)O)c(-c3ccc(Br)cc3)n2)cc1`, for which the “inhibition (INH)” value with Aspergillus niger is reported as 51.1%; in the assay on Aspergillus flavus, 45.5%. Besides, the “diameter of the inhibition zone (DIZ)” value was determined as 15.6 mm in the assay on Staphylococcus aureus [1] and 14.3 mm in the assay with Bacillus subtilis [2]. The MIC against Staphylococcus aureus [3] was 128 µg/mL (≈ 303 µM); against Bacillus subtilis [4], more than 128 µg/mL.

In the case of `NS(=O)(=O)c1ccc(-n2cc(C(=O)O)c(-c3ccc([N+](=O)[O-])cc3)n2)cc1`, the results for the “inhibition (INH)” value with Aspergillus niger and in the assay with Aspergillus flavus were 61.1% and 57.7%, respectively. Besides, the “diameter of the inhibition zone (DIZ)” value with Staphylococcus aureus [1] was 14.6 mm; with Bacillus subtilis [2], 15 mm. In addition, the results for the minimal inhibitory concentration (MIC) in the assay on Staphylococcus aureus [3] and in the assay with Bacillus subtilis [4] were more than 128 µg/mL and 128 µg/mL (≈ 330 µM), respectively.

On to `NS(=O)(=O)c1ccc(-n2cc(C(=O)O)c(-c3cccs3)n2)cc1`, for which the “inhibition (INH)” value in the assay with Aspergillus niger was 57.7%; with Aspergillus flavus, 55.5%. The “diameter of the inhibition zone (DIZ)” value in the assay on Staphylococcus aureus [1] came out at 18.6 mm; in the assay on Bacillus subtilis [2], 15.6 mm. For the same compound, the minimal inhibitory concentration (MIC) against Staphylococcus aureus [3] worked out at 64 µg/mL (≈ 183 µM); in the assay with Bacillus subtilis [4], 128 µg/mL (≈ 366 µM).

In the case of `NC(=S)c1cn(-c2ccc(S(N)(=O)=O)cc2)nc1-c1ccccc1`, the “inhibition (INH)” value in the assay with Aspergillus niger came to 50%; in the assay on Aspergillus flavus, 53.3%. The figures for the “diameter of the inhibition zone (DIZ)” value in the assay with Staphylococcus aureus [1] and in the assay on Bacillus subtilis [2] were 15.3 mm and 15 mm, respectively. For the same compound, the minimal inhibitory concentration (MIC) against Staphylococcus aureus [3] and against Bacillus subtilis [4] was 128 µg/mL (≈ 357 µM) each time.

In the case of `Cc1ccc(-c2nn(-c3ccc(S(N)(=O)=O)cc3)cc2C(N)=S)cc1`, the “inhibition (INH)” value was 44.4% in the assay on Aspergillus niger and 51.1% with Aspergillus flavus. The “diameter of the inhibition zone (DIZ)” value with Staphylococcus aureus [1] is listed as 21.6 mm; in the assay on Bacillus subtilis [2], 16.3 mm. Besides, the values for the MIC in the assay on Staphylococcus aureus [3] and with Bacillus subtilis [4] were 32 µg/mL (≈ 85.9 µM) and 128 µg/mL (≈ 344 µM), respectively.

With `COc1ccc(-c2nn(-c3ccc(S(N)(=O)=O)cc3)cc2C(N)=S)cc1`, the “inhibition (INH)” value turned out to be 55.5% with Aspergillus niger and 57.7% with Aspergillus flavus. Besides, the “diameter of the inhibition zone (DIZ)” value is on record as 16.6 mm with Staphylococcus aureus [1] and 15.6 mm with Bacillus subtilis [2]. Also, the MIC with Staphylococcus aureus [3] and in the assay on Bacillus subtilis [4] was 128 µg/mL (≈ 329 µM) throughout.

`O=C(O)c1cn(C2CC2)c2cc(N3CCNCC3)c(F)cc2c1=O` [CIPROFLOXACIN]: the “diameter of the inhibition zone (DIZ)” value was found to be 27.6 mm in the assay on Staphylococcus aureus [1] and 26.3 mm in the assay with Bacillus subtilis [2]. Further, the MIC against Staphylococcus aureus [3] and against Bacillus subtilis [4] was 5 µg/mL (≈ 15.1 µM) throughout.

As to `OC(Cn1cncn1)(Cn1cncn1)c1ccc(F)cc1F` [FLUCONAZOLE], the “inhibition (INH)” value in the assay on Aspergillus niger was 75.3%; with Aspergillus flavus, 74.6%.
